Test results taken from article PMC9043769 (RSC Advances, 2021).
Where two headings read alike, the source gives them in different places.

Legend:
[1] = test system: MCF-7 (ER+ breast adenocarcinoma) cells; assay: MTT cytotoxicity assay, 72 h; format: cell-based, human; settings: for IC50: read-out: IC50, after 72 h incubation, MCF-7
Outline: (§1)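 Cell lines (ATCC) grown in DMEM with […], 10% FCS and antibiotic–antimycotic at 37 °C, 5% CO2. […] IC50 was calculated from means of at least two or three independent experiments in triplicate or quadruplicate.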

[2] = test system: MDA-MB-231 (ER− breast adenocarcinoma) cells; assay: MTT cytotoxicity assay, 72 h; format: cell-based, human; settings: read-out: IC50, after 72 h incubation, MDA-MB-231
Outline: as §1

[3] = test system: PC-3 prostate cancer cells; assay: MTT cytotoxicity assay, 72 h; format: cell-based, human
Outline: as §1

[4] = test system: HeLa cervical carcinoma cells; assay: MTT cytotoxicity assay, 72 h; format: cell-based, human
Outline: as §1

[5] = test system: HT-29 colon adenocarcinoma cells; assay: MTT cytotoxicity assay, 72 h; format: cell-based, human; settings: read-out: IC50, after 72 h incubation, HT-29
Outline: as §1

[6] = test system: A549 lung adenocarcinoma cells; assay: MTT cytotoxicity assay, 72 h; format: cell-based, human; settings: read-out: IC50, after 72 h incubation, A549
Outline: as §1

[7] = test system: MRC-5 normal fetal lung fibroblasts; assay: MTT cytotoxicity assay, 72 h; format: cell-based, human; settings: read-out: IC50, after 72 h incubation, MRC-5
[8] = test system: CEM T-lymphoblastic leukemia cells; assay: alamarBlue; format: cell-based, human; settings: read-out: IC50, after 72 h incubation, CEM
Outline: (§2)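 CEM cells grown in RPMI 1640 with 20% FBS; G-361 and BJ cells in DMEM with 10% FBS. All media had 2 mM L-glutamine and 1% penicillin-streptomycin, 37 °C, 5% CO2. Six concentrations of compound, 0.2–50 μM (3× dilution), were applied for 72 h, with a resazurin (alamarBlue) read-out. IC50 came from means of at least two or three independent experiments in triplicate or quadruplicate.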

[9] = test system: G-361 malignant melanoma cells; assay: alamarBlue; format: cell-based, human; settings: read-out: IC50, after 72 h incubation, G-361
Outline: as §2

[10] = test system: BJ human foreskin fibroblasts; assay: alamarBlue; format: cell-based; settings: read-out: IC50, after 72 h incubation, BJ, normal fibroblasts
Outline: as §2

N.N.[Cl][Pt][Cl] [Cis-Pt, cisplatin]
IC50 ([1]; MTT, 72 h): 1.6 µM | IC50 ([2]; MTT, 72 h): 2.6 µM | IC50 ([3]; read-out: IC50, after 72 h incubation, PC-3, MTT): 4.5 µM | IC50 ([4]; read-out: IC50, after 72 h incubation, HeLa, MTT): 2.1 µM | IC50 ([5]; MTT, 72 h): 4.1 µM | IC50 ([6]; MTT, 72 h): 3.2 µM | IC50 ([7]; MTT, 72 h, normal cells): 0.2 µM | IC50 [8]: 0.8 µM | IC50 [9]: 4.5 µM | IC50 [10]: 9.6 µM

C[C@]12CCC(=O)C(O)=C1CC[C@@H]1[C@@H]2CC[C@]2(C)C(=O)CC[C@@H]12 [For, formestane]
IC50 ([1]; Homo sapiens, MCF7, 72 h): > 100 µM | Toxicity toward MCF-7 tumor cells (in words) ([1]; MTT, 72 h): no toxicity | IC50 ([2]; Homo sapiens, MDA-MB-231, 72 h): 19.6 µM | IC50 ([3]; Homo sapiens, read-out: IC50, after 72 h incubation, PC-3): 26.4 µM | IC50 ([4]; Homo sapiens, HeLa, read-out: IC50, after 72 h incubation, HeLa): 3.4 µM | IC50 ([5]; Homo sapiens, HT-29, 72 h): > 100 µM | IC50 ([6]; Homo sapiens, A549, 72 h): 38.6 µM | IC50 ([7]; Homo sapiens, MRC5, 72 h): > 100 µM
